The nature of test [1]: Immunostimulatory activity in C57BL/6 mouse BMDC assessed as increase in mean fluorescence intensity of MHC class2 expression at 10 ug relative to untreated control. In kind it is functional. The gist of the method:
(§1)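 Bone marrow stem cells from C57Bl/6 J mice grown 6 days in IMDM with 5% FBS, penicillin/streptomycin, glutamax, 2-mercaptoethanol and 20 ng/ml GM-CSF, 37 °C, 5% CO2. Seeded at 5 × 10^5 cells/mL and pulsed with formulations holding 10 µg saponin (cholesterol/phosphatidylcholine film hydration); LPS 10 µg/mL positive control. After 48 h, flow cytometry gated on propidium iodide-negative CD11c+ cells. MFI divided by medium-only MFI. Run 1–3 times.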

The nature of test [2]: Immunostimulatory activity in C57BL/6 mouse BMDC assessed as increase in mean fluorescence intensity of CD86 expression at 10 ug relative to untreated control. In kind it is functional. The gist of the method: as §1

`COC(=O)[C@H]1O[C@@H](O[C@H]2CC[C@]3(C)[C@H]4C(=O)C=C5[C@@H]6C[C@@](C)(C(=O)O[C@@H]7O[C@H](CO)[C@@H](O)[C@H](O)[C@H]7O)CC[C@]6(C)CC[C@@]5(C)[C@]4(C)CC[C@H]3C2(C)C)[C@H](O[C@@H]2O[C@H](C(=O)O)[C@@H](O)[C@H](O)[C@H]2O)[C@@H](O)[C@@H]1O`: the “fold change (FC)” value in test [1] and in test [2] was 1.3 throughout.

For the compound `CC1(C)CC[C@]2(C(=O)O)CC[C@]3(C)C(=CC[C@@H]4[C@@]5(C)CC[C@H](O[C@H]6O[C@H](CO)[C@@H](O)[C@H](O)[C@@H]6O[C@H]6O[C@H](CO)[C@@H](O)[C@H](O)[C@@H]6O[C@H]6O[C@H](CO)[C@@H](O)[C@H](O)[C@@H]6O)C(C)(C)[C@@H]5CC[C@]43C)[C@@H]2C1`, the “fold change (FC)” value in test [1] worked out at 1.1; in test [2] it was 0.8.

As to `COC(=O)[C@H]1O[C@@H](O[C@H]2[C@H](O[C@H]3CC[C@]4(C)[C@H]5C(=O)C=C6[C@@H]7C[C@@](C)(C(=O)O[C@@H]8O[C@H](CO)[C@@H](O)[C@H](O)[C@H]8O)CC[C@]7(C)CC[C@@]6(C)[C@]5(C)CC[C@H]4C3(C)C)O[C@H](C(=O)O)[C@@H](O)[C@@H]2O)[C@H](O)[C@@H](O)[C@@H]1O`, the entries for the “fold change (FC)” value in test [1] and in test [2] were 1.1 and 1, respectively.

On to `COC(=O)[C@H]1O[C@@H](O[C@H]2[C@H](O[C@H]3CC[C@]4(C)[C@H]5C(=O)C=C6[C@@H]7C[C@@](C)(C(=O)O)CC[C@]7(C)CC[C@@]6(C)[C@]5(C)CC[C@H]4C3(C)C)O[C@H](C(=O)O)[C@@H](O)[C@@H]2O)[C@H](O)[C@@H](O)[C@@H]1O`, for which the “fold change (FC)” value is 1.4 in test [1] and 0.9 in test [2].

Turning to `CC1(C)CC[C@]2(C(=O)O[C@H]3O[C@H](CO[C@H]4O[C@H](CO)[C@@H](O)[C@H](O)[C@@H]4O)[C@@H](O)[C@H](O[C@H]4O[C@H](CO)[C@@H](O)[C@H](O)[C@@H]4O)[C@@H]3O)CC[C@]3(C)C(=CC[C@@H]4[C@@]5(C)CC[C@H](O[C@H]6O[C@H](CO[C@H]7O[C@H](CO)[C@@H](O)[C@H](O)[C@@H]7O)[C@@H](O)[C@H](O[C@H]7O[C@H](CO)[C@@H](O)[C@H](O)[C@@H]7O)[C@@H]6O)C(C)(C)[C@@H]5CC[C@]43C)[C@@H]2C1`, the “fold change (FC)” value in test [1] was found to be 1.3; in test [2], 2.

Take `CC1(C)CC[C@]2(C(=O)O)CC[C@]3(C)C(=CC[C@@H]4[C@@]5(C)CC[C@H](O[C@H]6O[C@H](CO)[C@@H](O)[C@H](O)[C@@H]6O[C@H]6O[C@H](CO)[C@@H](O)[C@H](O)[C@@H]6O)C(C)(C)[C@@H]5CC[C@]43C)[C@@H]2C1`: the “fold change (FC)” value in test [1] is 1.6; in test [2] it was 1.2.

Consider `COC(=O)[C@H]1O[C@@H](O[C@H]2CC[C@]3(C)[C@H]4C(=O)C=C5[C@@H]6C[C@@](C)(C(=O)O)CC[C@]6(C)CC[C@@]5(C)[C@]4(C)CC[C@H]3C2(C)C)[C@H](O[C@@H]2O[C@H](C(=O)O)[C@@H](O)[C@H](O)[C@H]2O)[C@@H](O)[C@@H]1O`, for which the “fold change (FC)” value in test [1] was determined as 1.5; in test [2], 0.9.

As to `CC1(C)CC[C@]2(C(=O)O[C@H]3O[C@H](CO)[C@@H](O)[C@H](O)[C@@H]3O[C@H]3O[C@H](CO)[C@@H](O)[C@H](O)[C@@H]3O[C@H]3O[C@H](CO)[C@@H](O)[C@H](O)[C@@H]3O)CC[C@]3(C)C(=CC[C@@H]4[C@@]5(C)CC[C@H](O[C@H]6O[C@H](CO)[C@@H](O)[C@H](O)[C@@H]6O[C@H]6O[C@H](CO)[C@@H](O)[C@H](O)[C@@H]6O[C@H]6O[C@H](CO)[C@@H](O)[C@H](O)[C@@H]6O)C(C)(C)[C@@H]5CC[C@]43C)[C@@H]2C1`, the “fold change (FC)” value in test [1] came to 1; in test [2] it was 0.9.

For `COC(=O)[C@H]1O[C@@H](O[C@H]2[C@H](O[C@H]3CC[C@]4(C)[C@H]5C(=O)C=C6[C@@H]7C[C@@](C)(C(=O)O)CC[C@]7(C)CC[C@@]6(C)[C@]5(C)CC[C@H]4C3(C)C)O[C@H](C(=O)OC)[C@@H](O)[C@@H]2O)[C@H](O)[C@@H](O)[C@@H]1O`, the “fold change (FC)” value in test [1] is reported as 1.1; in test [2], 0.9.

The values above are taken from ChEMBL document CHEMBL1152501, “Mannosylated saponins based on oleanolic and glycyrrhizic acids. Towards synthetic colloidal antigen delivery systems” (2009).
